From ChEMBL document CHEMBL3525987, “Assessment of exposure of metabolites in preclinical species and humans at steady state from the single-dose radiolabeled absorption, distribution, metabolism, and excretion studies: a case study” (Drug Metab Dispos, 2012)

Assays:
Settings in all cases: in vivo
[1] = system: Canis familiaris; experiment: AUC(0 to t) as total radioactivity in male beagle dog plasma at 10 mg/kg, po administered as single dose by LC-MS/MS analysis; assay type: ADME, organism-based, Canis lupus familiaris; set-up: dose 10 mg/kg, dosed compound name [14C]lixivaptan, route oral
Outline: (§1)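 Four male beagles were fasted 18 h and gavaged once with 10 mg/kg (2 ml/kg) [14C]lixivaptan as a 5.0 mg/ml water/pluronic F68 suspension. Jugular K2EDTA blood was sampled from 0.25 to 168 h. Plasma total radioactivity was counted by LSC as ng-equiv/ml and lixivaptan by validated LC-MS/MS. Noncompartmental Cmax, t1/2 and trapezoidal AUC were derived.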

[2] = system: Rattus norvegicus; experiment: Drug level in male Sprague-Dawley rat plasma at 10 mg/kg, po administered as single dose via gavage measured after 1 hr by liquid scintillation counting; assay type: ADME, organism-based; set-up: dose 10 mg/kg, dosed compound name [14C]lixivaptan, route oral
Outline: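 Single oral gavage of [14C]drug (10 mg/kg, 10 ml/kg) as suspension in deionized water with pluronic F68, ~29.8 µCi/mg; SD rats fasted 18 h, fed 4 h post-dose. Blood by cardiac puncture under isoflurane, 3 rats/time/gender, into K2EDTA at 1, 8, 24 h; plasma extracted twice with 2 vol acetonitrile, radio-HPLC on C18 with flow radioactivity detection, expressed as % plasma radioactivity.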

[3] = system: Canis familiaris; experiment: Total Drug recovery in male beagle dog at 10 mg/kg, po administered as single dose via gavage measured after 168 hrs by liquid scintillation counting; assay type: ADME, organism-based, Canis lupus familiaris; set-up: dose 10 mg/kg, dosed compound name [14C]lixivaptan, route oral
Outline: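 Four male dogs, fasted 18 h, given [14C]drug by gavage as a 5.0 mg/ml suspension in pluronic F68/deionized water (2 ml/kg, 1.04 μCi/mg), followed by a 10 ml water rinse. Urine and feces collected frozen over dry ice at 0-8, 8-24 h, then every 24 h for 7 days. Feces combusted before LSC; total includes cage wash/debris.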

[4] = system: Rattus norvegicus; experiment: Total Drug recovery in female Sprague-Dawley rat at 10 mg/kg, po administered as single dose via gavage measured after 168 hrs by liquid scintillation counting; assay type: ADME, organism-based; set-up: dose 10 mg/kg, dosed compound name [14C]lixivaptan, route oral
Outline: (§2)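 Intact SD rats (3/gender) dosed by gavage with [14C]drug 10 mg/kg (10 ml/kg, pluronic F68/water), housed in metabolism cages; urine and feces at 0-8, 8-24 h, then every 24 h to 7 days. Urine counted by LSC; feces homogenized 20% w/w in water, combusted, trapped CO2 counted; cage wash/debris included; % of dose.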

[5] = system: Canis familiaris; experiment: Drug level in beagle dog plasma at 10 mg/kg, po administered as single dose measured after 2 hrs by liquid scintillation counting; assay type: ADME, organism-based, Canis lupus familiaris; set-up: dose 10 mg/kg, dosed compound name [14C]lixivaptan, route oral
Outline: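 Four male beagles fasted 18 h were gavaged once with [14C]lixivaptan at 10 mg/kg (2 ml/kg). The 5.0 mg/ml suspension was in deionized water with pluronic F68 (1.04 µCi/mg). Jugular K2EDTA plasma was taken at 2, 8 and 24 h and extracted twice with 2 volumes of acetonitrile. Profiling used C18 radio-HPLC (ammonium formate/acetonitrile gradient) with on-line flow scintillation detection. Each peak is reported as percent of plasma radioactivity.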

[6] = system: Rattus norvegicus; experiment: Tmax as total radioactivity in female Sprague-Dawley rat plasma at 10 mg/kg, po administered as single dose via gavage by LC-MS/MS analysis; assay type: ADME, organism-based; set-up: dose 10 mg/kg, dosed compound name [14C]lixivaptan, route oral
Outline: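 Jugular-vein cannulated SD rats (5/gender) given gavage [14C]drug 10 mg/kg in pluronic F68/water; K2EDTA blood 0.25-168 h with donor blood replacement. Parent by validated LC-MS/MS, radioactivity by LSC; Tmax observed; t1/2 = 0.693/kel by terminal log-linear regression.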

[7] = system: Homo sapiens; experiment: Drug level in human plasma at 100 mg, po administered as single dose measured after 0.5 hrs by liquid scintillation counting; assay type: ADME, organism-based; set-up: dosed compound name [14C]lixivaptan
Outline: (§3)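 Healthy male volunteers fasted ≥10 h, given single oral 100 mg (200 µCi) [14C]drug as two 50-mg capsules with 250 ml water. Plasma (from ~50 ml blood) at 0.5, 2, 4, 8, 12, 24, 36 h, profiled per subject. Acetonitrile extraction, C18 radio-HPLC with 0.2% formic acid acetonitrile/water gradient, on-line radioactivity detection as % plasma radioactivity; ng-equiv/ml from % × total radioactivity.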

[8] = system: Rattus norvegicus; experiment: AUC(0 to t) as total radioactivity in male Sprague-Dawley rat plasma at 10 mg/kg, po administered as single dose via gavage by LC-MS/MS analysis; assay type: ADME, organism-based; set-up: dose 10 mg/kg, dosed compound name [14C]lixivaptan, route oral
Outline: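 Jugular-cannulated Sprague-Dawley rats (5/gender) were fasted 18 h and gavaged once with 10 mg/kg [14C]lixivaptan suspended in water/pluronic F68. K2EDTA blood was taken at 0.25–168 h, with donor blood replaced from 1 h on. Total radioactivity was read by LSC (ng-equiv/ml) and parent by validated LC-MS/MS. Noncompartmental Cmax, log-linear kel and trapezoidal AUC followed.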

[9] = system: Homo sapiens; experiment: Half life as total radioactivity in human plasma at 100 mg, po administered as single dose by LC-MS/MS analysis; assay type: ADME, organism-based; set-up: dosed compound name [14C]lixivaptan
Outline: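 Single oral 100 mg [14C]drug to healthy male volunteers; plasma at 0.25-144 h. Parent by validated LC-MS/MS, total radioactivity by LSC as ng-equiv/ml; Tmax from observed data; t1/2 = 0.693/kel from log-linear terminal regression.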

[10] = system: Homo sapiens; experiment: AUC(0 to infinity) as total radioactivity in human plasma at 100 mg, po administered as single dose by LC-MS/MS analysis; assay type: ADME, organism-based; set-up: dose 100 mg, route oral, dosed compound name [14C]lixivaptan, time infinity
Outline: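 Fasted healthy males took one oral 100 mg (200 µCi) [14C]lixivaptan dose. Plasma was drawn from predose to 144 h. Total radioactivity was measured by LSC and converted to ng-equiv/ml via the dose specific activity; lixivaptan by validated LC-MS/MS. Noncompartmental analysis: Cmax observed; kel by log-linear regression; AUC0-t by linear trapezoid; extrapolation as Cest/kel.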

[11] = system: Rattus norvegicus; experiment: Total Drug recovery in male Sprague-Dawley rat at 10 mg/kg, po administered as single dose via gavage measured after 168 hrs by liquid scintillation counting; assay type: ADME, organism-based; set-up: dose 10 mg/kg, dosed compound name [14C]lixivaptan, route oral
Outline: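 Intact rats, 3/gender, given [14C]drug as a suspension in deionized water with pluronic F68 (10 ml/kg, ~29.8 μCi/mg), fasted 18 h before dosing, fed 4 h after. Urine and feces collected at 0-8, 8-24 h, then every 24 h for 7 days. Feces homogenized, combusted and counted; urine counted by LSC in duplicate. Recovery is % of dose, including cage wash/debris.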

[12] = system: Homo sapiens; experiment: Drug level in human plasma at 100 mg, po administered as single dose measured after 4 hrs by liquid scintillation counting; assay type: ADME, organism-based; set-up: dosed compound name [14C]lixivaptan; outline: as §3
[13] = system: Canis familiaris; experiment: Tmax as total radioactivity in male beagle dog plasma at 10 mg/kg, po administered as single dose by LC-MS/MS analysis; assay type: ADME, organism-based, Canis lupus familiaris; set-up: dose 10 mg/kg, dosed compound name [14C]lixivaptan, route oral
Outline: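 Male beagles given 10 mg/kg [14C]drug oral suspension; jugular K2EDTA blood at 0.25-168 h. Parent by validated LC-MS/MS, total radioactivity by LSC; Tmax observed; t1/2 = 0.693/kel from terminal log-linear regression.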

[14] = system: Canis familiaris; experiment: AUC(0 to infinity) as total radioactivity in male beagle dog plasma at 10 mg/kg, po administered as single dose by LC-MS/MS analysis; assay type: ADME, organism-based, Canis lupus familiaris; set-up: time infinity, dose 10 mg/kg, dosed compound name [14C]lixivaptan, route oral; outline: as §1
[15] = system: Homo sapiens; experiment: Drug level in human plasma at 100 mg, po administered as single dose measured after 2 hrs by liquid scintillation counting; assay type: ADME, organism-based; set-up: dosed compound name [14C]lixivaptan; outline: as §3
[16] = Drug recovery in feces of male Sprague-Dawley rat at 10 mg/kg, po administered as single dose via gavage measured after 168 hrs by liquid scintillation counting; assay type: ADME, organism-based; set-up: dose 10 mg/kg, dosed compound name [14C]lixivaptan, route oral; outline: as §2

Cc1ccc(F)cc1[14C](=O)Nc1ccc(C(=O)N2Cc3cccn3Cc3ccccc32)c(Cl)c1
AUCt [1]: 82800 ng.Eq.hr/ml
Compound recovery [2]: 4.1%
Radiolabel recovery [3]: 95.9%
Radiolabel recovery [4]: 103%
Compound recovery [5]: 21.2%
Tmax [6]: 1.4 h
Compound recovery [7]: 43.5%
AUCt [8]: 65700 ng.Eq.hr/ml
t1/2 [9]: 25.5 h
AUC [10]: 26200 ng.Eq.hr/ml
Radiolabel recovery [11]: 99%
Compound recovery [12]: 8%
Tmax [13]: 1.8 h
AUC [14]: 94900 ng.Eq.hr/ml
Compound recovery [15]: 13.4%
Radiolabel recovery [16]: 91%
